V-ATPase pHluor = regulators of yeast V-ATPase proton transport | 0.37% of 350,000 active | response, % at 10 µM | S. cerevisiae, pHLuorin cytosolic pH fluorescence; in the data active = response mostly above about 7.3%, no sharp cut-off; inactive = mostly below about 5.4%; also: actives read high
Dynein transport = blocks dynein driven cargo transport along microtubules; 0.47% of 220,000 active; AID 1381; z-score, hits read low; 3617.4 mouse cells, GR-EGFP nuclear translocation imaging; test concentration mostly 20 µM; stimulated with dexamethasone, 1 µM; active compounds read low;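 active = plate z-score of nuclear minus cytoplasmic receptor signal below a set negative limit, without overly bright fluorescence or cell loss, cut at about -3.5 in these data, passing the limit was not always enough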;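 also: z-score of nuclear minus cytoplasmic ring GR-EGFP intensity difference per well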
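Schedule: 48 h induction, then 1 h compound, then 30 min agonist, 37 °C. Buffer or medium: tetracycline-free induction medium containing charcoal-stripped FBS. Reagent: 1.0 µM final dexamethasone stimulus. Evaluation: nuclear versus cytoplasmic GR-EGFP signal, averaged per well. Signal: high-content fluorescence imaging after fixation.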
KCC2 mod = KCC2 (human) Cl- transport modulation | 2.2% of 190,000 active | B-score of Tl+ flux slope (higher = more flux/activation; lower = inhibition) at 10 µM | KCC2 cells, thallium flux FluoZin-2 fluorescence | Q9H2X9 | AID 1456;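 active = thallium flux slope and its plate-corrected score both differing from the plate sample mean at a set confidence after two filtering rounds, in either direction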;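 also: slope of fluorescence scaled to starting intensity during 10 to 20 s after thallium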
p-CIP stab down = p/CIP protein destabilization. Q05BA5. F442A p/CIP-EGFP cells, EGFP fluorescence, 16 h. decrease of EGFP signal, % at 10 µM. 0.01% of 290,000 active;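 active = EGFP signal decrease of at least 30% at 10 µM or well 3 SD below plate mean, unless failing retest; inactive = the rest, including hits failing retest or dose response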
Target sequence (Q05BA5 1-1403): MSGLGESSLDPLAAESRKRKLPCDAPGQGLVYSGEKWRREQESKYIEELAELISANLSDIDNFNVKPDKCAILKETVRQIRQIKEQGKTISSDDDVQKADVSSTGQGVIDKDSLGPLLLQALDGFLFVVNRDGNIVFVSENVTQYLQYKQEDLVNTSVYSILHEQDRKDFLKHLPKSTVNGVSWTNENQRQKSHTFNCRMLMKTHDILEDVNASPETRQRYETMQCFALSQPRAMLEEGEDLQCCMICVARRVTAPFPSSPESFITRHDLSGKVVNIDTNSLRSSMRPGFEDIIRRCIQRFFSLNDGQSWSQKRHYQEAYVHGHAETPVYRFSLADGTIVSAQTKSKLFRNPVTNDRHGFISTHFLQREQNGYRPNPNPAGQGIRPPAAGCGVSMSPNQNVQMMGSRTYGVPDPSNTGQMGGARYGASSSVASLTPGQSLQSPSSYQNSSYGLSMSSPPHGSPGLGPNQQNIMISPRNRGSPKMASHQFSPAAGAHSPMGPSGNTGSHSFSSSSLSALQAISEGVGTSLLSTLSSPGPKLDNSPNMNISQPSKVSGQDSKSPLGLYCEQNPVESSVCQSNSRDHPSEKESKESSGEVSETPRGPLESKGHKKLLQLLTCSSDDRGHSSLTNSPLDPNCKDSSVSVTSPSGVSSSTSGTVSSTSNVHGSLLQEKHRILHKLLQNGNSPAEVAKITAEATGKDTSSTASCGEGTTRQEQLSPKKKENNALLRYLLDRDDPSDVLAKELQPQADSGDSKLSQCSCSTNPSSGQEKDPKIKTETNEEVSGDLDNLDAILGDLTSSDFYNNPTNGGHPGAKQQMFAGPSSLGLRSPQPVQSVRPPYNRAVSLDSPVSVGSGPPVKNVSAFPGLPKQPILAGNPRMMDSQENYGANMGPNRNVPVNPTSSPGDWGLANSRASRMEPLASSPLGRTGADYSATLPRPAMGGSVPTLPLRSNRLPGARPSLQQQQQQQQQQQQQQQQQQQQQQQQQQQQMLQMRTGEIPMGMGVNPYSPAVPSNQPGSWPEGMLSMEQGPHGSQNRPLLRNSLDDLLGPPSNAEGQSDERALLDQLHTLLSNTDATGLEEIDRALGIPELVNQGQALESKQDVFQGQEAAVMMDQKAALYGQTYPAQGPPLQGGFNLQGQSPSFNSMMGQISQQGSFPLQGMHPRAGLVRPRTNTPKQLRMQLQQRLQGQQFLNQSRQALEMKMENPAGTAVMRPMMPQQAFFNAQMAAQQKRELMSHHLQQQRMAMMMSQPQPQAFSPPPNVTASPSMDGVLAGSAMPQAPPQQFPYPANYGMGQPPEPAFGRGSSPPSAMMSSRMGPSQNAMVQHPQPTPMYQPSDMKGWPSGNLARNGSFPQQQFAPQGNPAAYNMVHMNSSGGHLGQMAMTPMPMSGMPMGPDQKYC
ABCB6 inh 2 = inhibitors of human ABC transporter ABCB6. fluorescence ratio to DMSO, % at 10 µM. Q9NP58. K562-ABCB6 porphyrin accumulation, flow cytometry, 1 h; active compounds read low. AID 602162. 0.19% of 360,000 active;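 active = fluorescence ratio to DMSO below 75%, the collection mean minus 3 SD; inconclusive = too few cells collected in the well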;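 also: signal is porphyrin accumulated inside mitochondria; lower ratio means ABCB6 inhibition with less porphyrin fluorescence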
KCC2 secondary = KCC2 (human) modulation, secondary assay; normalised thallium flux (F/F0 slope) at 10 µM; AID 1713; HEK293-KCC2, thallium flux, FluoZin2 fluorescence; active compounds read high; 15% of 3,700 active; shares compounds with KCC2 mod;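 active = thallium flux slope above the same plate's solvent-only control mean plus 3 SD; inconclusive = the two replicate wells disagree; inactive = no significant difference from solvent-only control wells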
KCC2 bumet counter = thallium flux persisting under bumetanide in KCC2 cells, counter-screen secondary assay; shares compounds with KCC2 mod; HEK293-KCC2 + bumetanide/ouabain, thallium flux FluoZin2; active compounds read high; normalized thallium flux at 10 µM; 49% of 3,700 active;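 active = thallium entry rate above the same plate's blocked-transporter control wells by more than 3 SD; inconclusive = the two repeat wells disagree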;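 also: raw slope of fluorescence over initial fluorescence between 10 and 20 s after thallium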
KCC2 secondary2 = confirmation of human KCC2 transport modulators | shares compounds with KCC2 mod | HEK293-KCC2, thallium flux FluoZin2 fluorescence; actives lie on both sides; F/F0 rise rate, 10–20 s post-thallium | normalized thallium flux at 10 µM | 23% of 3,700 active;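 active = thallium flux slope more than 3 SD above or below the plate's solvent-only control mean, mostly below; inconclusive = the two repeat wells disagreed; inactive = no significant shift from solvent-only controls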
HEK293 Tl flux = counter-screen for KCC2 modulators: effect in parental HEK293 cells | shares compounds with KCC2 mod | thallium flux FluoZin2, ouabain; baseline-ratio fluorescence slope, 10–20 s after thallium | thallium flux rate (normalised fluorescence) at 10 µM | 46% of 3,700 active;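 active = thallium flux rate significantly above the same plate's solvent-only control wells, beyond their mean plus 3 SD; inconclusive = the two replicate wells gave conflicting results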
KCC2 ouabain = KCC2 (human) modulation, ouabain retest. shares compounds with KCC2 mod. HEK293-KCC2, thallium flux FluoZin2 fluorescence; bidirectional: low = inhibitor, high = activator. raw Tl+ flux slope (below DMSO = inhibition, above = activation) at 10 µM. 48% of 3,700 active;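 active = thallium flux slope beyond 3 SD from same-plate DMSO control mean in most replicates, usually higher, sometimes lower; inconclusive = repeat tests gave conflicting results; inactive = no significant difference from controls in most replicates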;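 also: slope of initial-normalized fluorescence between seconds 10 and 20 after thallium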
HEK293 Tl flux2 = counter-screen for KCC2 modulators: effect in parental HEK293 cells. shares compounds with KCC2 mod. thallium flux FluoZin-2 fluorescence slope. thallium flux slope at 10 µM. 33% of 3,700 active;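 active = thallium flux slope above the same plate's solvent-control mean plus 3 SD in both duplicate wells; inconclusive = duplicate wells that disagreed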;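 also: run without ouabain in cells lacking the KCC2 cotransporter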
Large screens that a line does not name were inactive (follow-up assays come after a bar, where shown). Many of the other results were omitted from the sample, so hits are more common in it than they were.

C/C(=N\NC(=O)c1ccccc1O)C1C(=O)c2ccccc2C1=O	KCC2 mod -3.8 | KCC2 secondary inactive | KCC2 bumet counter inactive | KCC2 secondary2 inactive | HEK293 Tl flux inconclusive | KCC2 ouabain 0.015 | HEK293 Tl flux2 inactive
CCOC(=O)C1CCN(S(=O)(=O)c2ccc(C)cc2)CC1	none
CNC(=O)c1cc(NC(=O)N(CCC#N)CCN(C(=O)NC(Cc2ccccc2)C(=O)NC(CC(C)C)C(=O)NC)c2ccccc2)ccc1OC (stereo not given)	none (no result: Dynein transport, KCC2 mod, p-CIP stab down)
CCc1ccc(Nc2nnc(SCC(=O)Nc3sccc3C(N)=O)s2)cc1	KCC2 mod -4.9 | KCC2 secondary inactive | KCC2 bumet counter inactive | KCC2 secondary2 0.023 | HEK293 Tl flux inactive | KCC2 ouabain inconclusive | HEK293 Tl flux2 inactive
COCCNS(=O)(=O)c1ccc(-c2ccc(Cl)cc2)cc1	KCC2 mod -2.8 | KCC2 secondary inactive | KCC2 bumet counter inactive | KCC2 secondary2 0.026 | HEK293 Tl flux inactive | KCC2 ouabain inconclusive | HEK293 Tl flux2 inactive
CCOc1ccc(NC(=O)c2ccncc2)cc1	none
Cc1ccc(S(=O)(=O)c2c[nH]c3cc4c(cc3c2=O)OCO4)cc1	none (no result: V-ATPase pHluor, ABCB6 inh 2)
O=C(NNC(=O)c1ccc(Oc2cc(Cl)cc(Cl)c2)o1)c1ccccc1	KCC2 mod 28 | KCC2 secondary 0.014 | KCC2 bumet counter 0.051 | KCC2 secondary2 inactive | HEK293 Tl flux 0.02 | KCC2 ouabain 0.036 | HEK293 Tl flux2 0.012
C1CCc2c(c(N3CCOCC3)nc3sc4c(N5CCOCC5)nnnc4c23)C1	none (no result: Dynein transport, KCC2 mod, p-CIP stab down)
O=C(c1ccco1)N1CCCC(c2nc(-c3ccc(S(=O)(=O)NCc4ccccc4)cc3)no2)C1 (stereo not given)	none
Cc1ccc(S(=O)(=O)NC(=O)Nc2cc(C)ccc2F)cc1	KCC2 mod -10.9 | KCC2 secondary inactive | KCC2 bumet counter inconclusive | KCC2 secondary2 inactive | HEK293 Tl flux inconclusive | KCC2 ouabain inactive | HEK293 Tl flux2 inactive
N#Cc1nc(COc2ccccc2F)oc1NCc1ccc(F)cc1	none (no result: KCC2 mod) | KCC2 secondary inactive | KCC2 bumet counter inactive | KCC2 secondary2 inconclusive | HEK293 Tl flux inactive | KCC2 ouabain inconclusive | HEK293 Tl flux2 inactive
Cc1ccc(CNC(=O)COC(=O)c2nc(-c3ccccc3)oc2C)cc1	none (no result: Dynein transport, KCC2 mod, p-CIP stab down)
CCn1c(-c2ccc(C(C)(C)C)cc2)n[nH]c1=S	KCC2 mod 6.8 | KCC2 secondary inconclusive | KCC2 bumet counter 0.03 | KCC2 secondary2 inactive | HEK293 Tl flux inconclusive | KCC2 ouabain 0.032 | HEK293 Tl flux2 inconclusive
O=C(Cc1ccc([N+](=O)[O-])cc1)Nc1cc(C(F)(F)F)cc(C(F)(F)F)c1	none
OC(c1cc(F)cc(Cl)c1)c1ncc(-c2cccc(C(F)(F)F)c2)[nH]1 (stereo not given)	none (no result: V-ATPase pHluor, Dynein transport, KCC2 mod, p-CIP stab down)
CO/N=C(\Cn1ncc(N2CCCC2)c(Cl)c1=O)c1ccc(Cl)cc1	none
S=C1NC2(CCCCC2)N=C1c1ccccc1	KCC2 mod 4.7 | KCC2 secondary inactive | KCC2 bumet counter 0.03 | KCC2 secondary2 inactive | HEK293 Tl flux 0.012 | KCC2 ouabain inconclusive | HEK293 Tl flux2 0.012
O=C(Nc1cc(S(=O)(=O)N2CCCCC2)ccc1Cl)c1ccccc1NS(=O)(=O)c1ccc(F)cc1	KCC2 mod -4.8 | KCC2 secondary inactive | KCC2 bumet counter inactive | KCC2 secondary2 inconclusive | HEK293 Tl flux inactive | KCC2 ouabain inconclusive | HEK293 Tl flux2 inactive
CCC1=NN2C(=N)/C(=C\c3cccn3-c3ccc(Cl)cc3)C(=O)N=C2S1	KCC2 mod 18 | KCC2 secondary inconclusive | KCC2 bumet counter 0.043 | KCC2 secondary2 inactive | HEK293 Tl flux 0.014 | KCC2 ouabain inactive | HEK293 Tl flux2 0.011
C=C/C(C)=C/CC1C(=C)CCC2C(C)(C(=O)O)CCCC12C (stereo not given)	KCC2 mod 2.3, ABCB6 inh 2 inconclusive | KCC2 secondary inactive | KCC2 bumet counter 0.0092 | KCC2 secondary2 inactive | HEK293 Tl flux 0.012 | KCC2 ouabain inconclusive | HEK293 Tl flux2 0.014
Nc1ncnc(Sc2ccccc2)c1[N+](=O)[O-]	none
COc1ccc(N2CCN(C(=O)C3CCC(Cn4c(=S)[nH]c5ccccc5c4=O)CC3)CC2)cc1 (stereo not given)	KCC2 mod 2.8 | KCC2 secondary inactive | KCC2 bumet counter 0.014 | KCC2 secondary2 inactive | HEK293 Tl flux 0.014 | KCC2 ouabain inconclusive | HEK293 Tl flux2 0.015
Oc1c(N=NC(=S)Nc2ccccc2F)c2ccccc2n1Cc1ccccc1F	KCC2 mod 11 | KCC2 secondary inactive | KCC2 bumet counter 0.034 | KCC2 secondary2 inactive | HEK293 Tl flux 0.012 | KCC2 ouabain 0.025 | HEK293 Tl flux2 inconclusive
CCN1CCN(C(=O)/C(=C/c2cccs2)NC(=O)c2ccc(C)c(C)c2)CC1	none (no result: Dynein transport, KCC2 mod)
O=C(Nc1ccc(-c2nc3ccccc3[nH]2)cc1)c1ccccc1NS(=O)(=O)c1ccc(F)cc1	KCC2 mod -4.6 | KCC2 secondary inactive | KCC2 bumet counter inactive | KCC2 secondary2 inactive | HEK293 Tl flux inactive | KCC2 ouabain 0.015 | HEK293 Tl flux2 inactive
C/C(=N\NC(=S)NCc1ccccc1)c1ccccc1	KCC2 mod 7.77 | KCC2 secondary inactive | KCC2 bumet counter 0.0425 | KCC2 secondary2 inactive | HEK293 Tl flux 0.0146 | KCC2 ouabain 0.0697 | HEK293 Tl flux2 inactive
COc1coc(C(O)CN)cc1=O (stereo not given)	none
Cc1nc(C(=O)NNC(=O)c2ccccc2Cl)c(C(F)(F)F)o1	KCC2 mod 5.6 | KCC2 secondary inactive | KCC2 bumet counter 0.007 | KCC2 secondary2 inactive | HEK293 Tl flux 0.0095 | KCC2 ouabain inconclusive | HEK293 Tl flux2 inconclusive
O=C(c1ccccc1)c1c[nH]c(C(=O)C(Cl)(Cl)Cl)c1	none
CCN(CC)Cc1c(O)ccc2c(C)c(CC(=O)OC)c(=O)oc12	none (no result: KCC2 mod) | KCC2 secondary inactive | KCC2 bumet counter inconclusive | KCC2 secondary2 inactive | HEK293 Tl flux inactive | KCC2 ouabain inactive | HEK293 Tl flux2 inactive
Cc1ccc(S(=O)(=O)N(C)c2nc3ccccc3[nH]c2=S)cc1	KCC2 mod 88.6 | KCC2 secondary 0.0387 | KCC2 bumet counter 0.0866 | KCC2 secondary2 inconclusive | HEK293 Tl flux 0.0648 | KCC2 ouabain 0.0651 | HEK293 Tl flux2 0.0192

Bioassay records from PubChem BioAssay.
